Screening data: PubChem BioAssay, several laboratories
Hits are enriched below; roughly 4.7% of the tested compounds scored in any of these assays.
ADAM10 inh: human ADAM10 inhibitors, primary screen, biochemical, QFRET, HTS | Disintegrin and metalloproteinase domain-containing protein 10 (Homo sapiens), O14672 | recombinant ADAM10, EDANS/DABCYL FRET peptide cleavage, 3 h | inhibition, % at 7 µM | actives 0.62% (n = 370,000) | AID 720582, 2013;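 active = inhibition above a per-campaign cutoff equal to the mean of compounds falling between control-based bounds plus 3 SD, cut at about 20% in these data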;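 also: 0% = DMSO wells while the 100% control is not disclosed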
Target sequence (O14672 214-748 limits assumed): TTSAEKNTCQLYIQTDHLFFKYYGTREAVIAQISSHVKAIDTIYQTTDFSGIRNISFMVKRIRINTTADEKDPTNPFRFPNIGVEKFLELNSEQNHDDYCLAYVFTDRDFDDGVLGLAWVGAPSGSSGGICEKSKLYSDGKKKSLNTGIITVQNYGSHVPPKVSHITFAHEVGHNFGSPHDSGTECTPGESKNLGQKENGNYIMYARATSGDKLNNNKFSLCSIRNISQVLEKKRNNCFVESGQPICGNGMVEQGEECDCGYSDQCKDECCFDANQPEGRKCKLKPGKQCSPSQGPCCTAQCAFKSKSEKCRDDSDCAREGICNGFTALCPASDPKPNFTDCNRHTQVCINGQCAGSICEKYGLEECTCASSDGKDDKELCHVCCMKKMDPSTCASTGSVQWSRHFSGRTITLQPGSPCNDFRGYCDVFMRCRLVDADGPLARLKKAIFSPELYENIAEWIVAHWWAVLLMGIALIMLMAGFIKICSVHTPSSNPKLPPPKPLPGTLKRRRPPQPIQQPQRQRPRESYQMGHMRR
SKN-1 inh: suppressors of acrylamide-induced Pgst-4::GFP reporter in worms, primary screen, SKN-1 inhibitor project, whole organism, uHTS, GFP/RFP fluorescence ratio, strain VP596; C. elegans VP596 Pgst-4::GFP/RFP ratio, 24 h; inhibition, % at 21.8 µM; actives 0.49% (n = 360,000);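 active = interference check ratio from 0.5 to 1.5 plus GFP to RFP signal ratio inhibition reaching or exceeding a fixed threshold, cut at about 30% in these data, passing the limit was not always enough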
GRIN3A LBD mod: binders of NR3A ligand-binding domain, primary screen, biophysical, differential scanning fluorimetry, uHTS | actives 2.5% (n = 340,000) | Tm shift relative to glycine control, % at 25 µM | NR3A LBD differential scanning fluorimetry, Tm shift; 0% = protein alone, 100% = glycine-bound protein | Glutamate receptor ionotropic, NMDA 3A (GRIN3A) ligand-binding domain;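 active = melting temperature shift of at least 10% of the positive control shift, at one fixed dose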
MT1-MMP act inh: blockers of MT1-MMP proenzyme processing, primary screen, HT1080 RFP-PRO-GFP cells, GFP/RFP fluorescence; GFP/RFP ratio fluorescence, overnight; percent of plate control window, DMSO zero; AID 651647, 2012; GFP/RFP ratio change, % at 20 µM; actives 0.061% (n = 360,000);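 active = GFP/RFP ratio change of at least 30% with cell ATP level not reduced by more than half and red fluorescence within 50% of control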
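Assay system – RFP-PRO-GFP reporter HT1080 cells · Compound dosing – single dose of 20 µM compound, 1% DMSO final · Incubation – overnight compound exposure at 37 °C · Measure – GFP/RFP fluorescence ratio · Benchmarks – DMSO wells and RFP-L50D-GFP cells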
MPTP block: mitochondrial permeability transition pore inhibitors, primary screen, biochemical, isolated mouse mitochondria, absorbance; Ca2+ swelling absorbance, 30 min; inhibition, % at 10 µM; actives 1.4% (n = 360,000); AID 602449, 2012;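 active = inhibition of 50% or more, scaled per plate between neutral and stimulator controls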;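 also: 0% = DMSO wells given calcium and 100% = 1 mM EGTA wells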
ADAM17 inh: ADAM17 inhibitors, primary screen, biochemical, QFRET; Disintegrin and metalloproteinase domain-containing protein 17 (Homo sapiens), P78536; recombinant ADAM17, EDANS/DABCYL FRET peptide cleavage; inhibition, % at 6.95 µM; actives 0.83% (n = 370,000); AID 720648, 2013;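 active = inhibition above the mean of compounds lying between control limits plus 3 SD, set per campaign, cut at about 8.5% in these data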;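 also: 0% = DMSO-only wells as the low control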
The depositor's hits bear a star; nt = no result given.

SMILES | ADAM10 inh | SKN-1 inh | GRIN3A LBD mod | MT1-MMP act inh | MPTP block | ADAM17 inh
Cc1ccc(NC(=O)CC2S/C(=N/N=C/C=C/c3ccccc3)NC2=O)cc1Cl (centres undefined) | -3.6 | 6.5 | 15.2* | 4.0 | -3.3 | -3.5
C=CCNC(=O)/C(C#N)=C/c1ccccc1OCc1ccc(C(=O)OC)cc1 | -0.2 | 7.2 | 33.7* | -2.7 | 0.6 | -2.2
Cc1cccc(NC(=O)C2CCN(S(=O)(=O)c3ccc4c(c3)OCCO4)CC2)n1 | -0.4 | 2.1 | -3.2 | 2.9 | -0.5 | 0.2
O=c1[nH]c(/C(Cl)=C/c2cc(Cl)ccc2O)nc2cc(Cl)ccc12 | 4.8 | -0.1 | 38.9* | -13.7 | 26.4 | 0.1
C=CCOc1cccc(C(=O)N2CCCC(CNS(=O)(=O)c3cccs3)C2)c1 (centres undefined) | -6.1 | 5.1 | 1.6 | -4.4 | 0.9 | -1.8
CC1(C)CC(=O)C(C=NCCN2CCN(C(=O)CCl)CC2)=C(O)C1 | 3.9 | 9.5 | 2.2 | 2.2 | 1.3 | -1.0
O=C(/C=C/c1ccc(S(=O)(=O)NCc2ccco2)cc1)N1CCN(c2ccccc2)CC1 | 6.6 | 2.6 | 15.6* | -2.8 | 0.3 | 1.4
Clc1ccc(CSc2nccn2Cc2ccccc2)cc1 | 8.8 | 37.8* | -12.7 | -7.1 | 6.4 | 6.9
O=C(NCC(=O)N1CCCCC1)c1ccc2ccccc2c1 | -6.3 | -21.7 | 1.1 | 2.2 | -0.4 | -0.8
O=C(/C=C/c1ccccc1)N1CCN(c2ccc([N+](=O)[O-])c(N3CCOCC3)c2)CC1 | 4.2 | -9.7 | 20.1* | 4.9 | -3.5 | 1.0
CCn1c(C)cc(/C=C2/SC(=S)N(CC(=O)O)C2=O)c1C | 3.0 | 4.7 | 0.3 | -62.0 | -4.5 | 0.3
COc1c(F)c(F)c(C(=O)Nc2ccc(-c3nc4ccccc4[nH]3)cc2)c(F)c1F | -24.5 | -3.2 | 13.4* | 1.4 | 2.0 | -8.2
COc1ccc(Cc2nnc(SCC(=O)NC3CCCCC3)n2C)cc1 | -0.7 | 12.6 | -1.3 | -4.1 | -0.6 | -2.0
Cc1nc(SC(C)C(=O)NC2CCCC2)c2ccccc2n1 (centres undefined) | -10.7 | 16.3 | 0.6 | -3.5 | -1.0 | -2.4
Cc1ccc(S(=O)(=O)N2C[C@H]3[C@H]4C(=O)N(c5ccccc5)C(=O)[C@H]4CC(=O)[C@H]3[C@@H]2c2cccc3ccccc23)cc1 | 11.7 | 35.5* | nt | 5.4 | -1.4 | 3.9
O=C(NCc1n[nH]c(=S)n1-c1ccc(Cl)c(Cl)c1)c1ccc(S(=O)(=O)N2CCCCC2)cc1 | 8.8 | 6.9 | -10.4 | 3.7 | -0.1 | 6.2
CC1CCc2c(sc3nc(CN4CCOCC4)nc(Sc4ccccc4)c23)C1 (centres undefined) | -4.5 | 5.5 | -0.6 | -11.2 | -0.6 | -3.9
O=C(COc1ccc(/C=N/NC(=O)c2ccccc2O)cc1)Nc1ccc([N+](=O)[O-])cc1 | -9.7 | 3.8 | 37.4* | 3.9 | 6.0 | -4.2
COc1ccc(OCC(=O)Nc2c3c(nn2C(C)(C)C)CS(=O)(=O)C3)cc1 | -4.5 | -16.0 | -0.9 | 0.8 | 0.4 | -3.4
COc1cc(S(=O)(=O)Nc2ccc(C)cc2)ccc1N=Cc1c(C)[nH]n(-c2ccc(C)cc2)c1=O | 2.5 | 8.8 | 28.3* | 1.0 | -0.9 | 2.8
CCc1nnc(NC(=O)COc2ccc([N+](=O)[O-])cc2)s1 | 3.3 | -5.3 | -0.2 | 0.1 | -1.7 | 5.9
CC(C)NC(=S)N=Nc1c(O)[nH]c2ccc([N+](=O)[O-])cc12 | 11.8 | 0.2 | 18.0* | 7.1 | -3.5 | 2.6
Cc1ccccc1N1CCN(C(=O)NCc2cccc(Cl)c2)CC1 | 6.2 | 3.8 | -0.3 | 1.8 | 1.4 | 1.7
Cc1c(C(=O)NCc2ccccn2)oc2ccc(S(=O)(=O)N3CCC4(CC3)OCCO4)cc12 | 5.3 | 11.4 | -1.5 | -0.2 | -2.1 | 0.9
Cc1nc(Nc2ccccc2)sc1C(=O)Nc1ccccc1 | 1.1 | -1.4 | 38.0* | 1.6 | 3.8 | -1.9
SMILES | ADAM10 inh | SKN-1 inh | GRIN3A LBD mod | MT1-MMP act inh | MPTP block | ADAM17 inh
N#Cc1nc(Nc2cccc(Cl)c2)c2ncn(C3CCCC3)c2n1 | -13.6 | -12.1 | 11.4* | 27.9 | 2.5 | -7.3
Cn1c(=O)n(C)c2cc(NS(=O)(=O)c3ccccc3)ccc21 | nt | -0.7 | -1.9 | 9.1 | -0.6 | nt
Nc1nonc1-n1nnc(C(=O)N/N=C/c2cc(Br)ccc2O)c1CNc1ccccc1 | 5.3 | 11.5 | 23.3* | -1.6 | 2.0 | -1.2
CCOP(=O)(OCC)C(NC(=O)c1cc([N+](=O)[O-])cc([N+](=O)[O-])c1)C(F)(F)F (centres undefined) | 5.3 | 7.9 | -0.3 | -0.5 | 0.8 | 1.6
CCc1ccc(NC(=S)Nc2ccc3cn[nH]c3c2)cc1 | -41.1 | 5.9 | 13.7* | 1.1 | 0.3 | -17.6
Cc1ccc(NCCC(=O)c2cccs2)cc1 | 4.4 | 6.4 | 13.1* | -0.7 | -3.5 | -0.9
c1ccc(CSc2nnc(-c3sccc3-n3cccc3)o2)cc1 | 2.1 | -19.6 | -1.4 | -6.4 | -1.1 | -2.2
O=C1C=C(N2CCN(C(=O)c3ccccc3)CC2)C2(CCCCC2)O1 | -11.6 | 10.4 | 11.3* | 1.3 | -1.3 | -3.7
Cc1c(C#N)c(O)[nH]c(=O)c1N=Nc1ccc(S(N)(=O)=O)cc1 | 1.3 | 38.0* | -13.0 | 4.7 | 0.6 | -1.3
O=C(O)c1ccc(/C=N/N2CCN(Cc3cccc4ccccc34)CC2)cc1 | 12.8 | -2.1 | 191.9* | 4.6 | -0.9 | 0.5
CS(=O)(=O)c1cnc2c(-c3ccc(F)cc3)cnn2c1N | -6.5 | 7.6 | 36.9* | 7.2 | -0.6 | -3.3
O=C(CSCC(=O)Nc1ccccc1)N/N=C/c1c(O)ccc2ccccc12 | 6.2 | 7.1 | 9.3 | -5.8 | 2.0 | -1.9
CN=C(Nc1cc(Cl)ccc1Cl)SC1CC(=O)N(c2ccc(C(=O)OC)cc2)C1=O (centres undefined) | 9.0 | -7.2 | 13.6* | 0.8 | -1.2 | 2.1
COc1ccc(CCN(Cc2nc(-c3ccccc3)no2)Cc2nc(-c3ccccc3)no2)cc1OC | -1.2 | 11.4 | 16.0* | -2.2 | 0.9 | -1.5
CN(C)c1cccc(O)c1 | -9.6 | 47.2* | 1.6 | 5.8 | -0.5 | -3.3
Cn1ccsc1=NC(=O)c1ccc(Cl)cc1 | -3.1 | 43.2* | -0.2 | -0.7 | -1.8 | -4.5
CNC(=S)N(Cc1ccc2c(c1)OCO2)C1CC(=O)N(c2ccc(F)cc2)C1=O (centres undefined) | 12.9 | -1.8 | 22.3* | 0.9 | 0.5 | 1.1
CS(=O)(=O)Nc1cccc(NC(=O)c2ccc(-c3ccc(F)c(F)c3)c3ccoc23)c1 | 6.6 | 14.0 | nt | 0.9 | 2.7 | 4.4
CCOc1ccccc1N1CCN(C(=O)c2ccc3c(c2)OCO3)CC1 | -3.8 | -13.7 | 10.2* | -10.0 | -0.9 | -2.4
